NPY Y2 blocker: antagonists of human neuropeptide Y receptor Y2; P49146; NPY-Y2 expressing cells, antagonist mode; actives 0.99% (n = 140,000); inhibition, % at 2.7 µM;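 also: 0% = vehicle with agonist challenge and 100% = reference antagonist with challenge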
NPY Y1 blocker: blocks the human neuropeptide Y Y1 receptor; P25929; HEK293-CNG Y1 cells, membrane potential fluorescence; NPY at EC95, then isoproterenol; inhibition, % at 3.6 µM; actives 1% (n = 200,000); AID 1040;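 active = inhibition above the campaign mean inhibition of all tested compounds plus 3 SD, cut at about 20% in these data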;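 also: 0% = DMSO wells given NPY plus isoproterenol and 100% = isoproterenol alone without NPY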
Target sequence (P25929 whole entry, looked up): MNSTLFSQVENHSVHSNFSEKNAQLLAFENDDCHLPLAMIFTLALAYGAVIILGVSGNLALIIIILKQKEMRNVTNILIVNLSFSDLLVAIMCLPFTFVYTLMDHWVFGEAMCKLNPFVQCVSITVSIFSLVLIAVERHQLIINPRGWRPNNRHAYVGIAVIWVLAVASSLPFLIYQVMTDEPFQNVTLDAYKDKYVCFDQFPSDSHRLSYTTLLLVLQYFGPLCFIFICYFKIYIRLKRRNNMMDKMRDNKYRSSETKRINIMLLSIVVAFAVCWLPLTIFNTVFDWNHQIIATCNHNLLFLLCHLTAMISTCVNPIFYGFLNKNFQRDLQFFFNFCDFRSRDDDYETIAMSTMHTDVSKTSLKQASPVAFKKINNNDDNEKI
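Benchmarks – high control isoproterenol alone, low control NPY with isoproterenol · Material – HEK293 Y1/CNG channel cell line · Times – dye 3 h, compound 60 min room temperature, stimulation 45 min · Probe or stimulus – NPY (25 nM), isoproterenol (1 µM), Ro 20-1724 (25 µM) · Evaluation – % inhibition of NPY effect · Signal – fluorescence, membrane potential probe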
EP2 antag: blocks the human prostaglandin E2 receptor EP2; C6 glioma cells expressing human EP2, cAMP TR-FRET; cells stimulated with saturating PGE2; inhibition, % at 25 µM; actives 0.52% (n = 260,000);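 active = percent inhibition above 40 after rounding to a whole number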;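 also: rat C6 glioma host cells with rolipram phosphodiesterase inhibitor present; the protocol text gives 20 µM as final concentration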
NPY-Y1 PAM-ag: potentiators or agonists of human neuropeptide Y receptor Y1; activation, % at 3.6 µM; actives 0.37% (n = 220,000); NPY-Y1 expressing cells, potentiator/agonist activation; P25929; in the data active = activation above about 33%, passing the limit was not always enough;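 also: cells stimulated with NPY at EC10 then isoproterenol at EC100; 0% = low agonist plus stimulus and 100% = saturating agonist plus stimulus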
NPY-Y2 PAM-ag: potentiators or agonists of human neuropeptide Y receptor Y2. activation, % at 3.6 µM. actives 0.45% (n = 220,000). cells expressing NPY-Y2, potentiator/agonist read-out. P49146; in the data active = activation above about 27%;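 also: cells stimulated with NPY near EC25 plus isoproterenol at EC100; 0% = vehicle plus submaximal agonist and 100% = vehicle plus saturating agonist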
EP2 mod: EP2 receptor (human) modulation. actives 0.83% (n = 260,000). P43116. AID 940. induction, % at 25 µM. EP2-expressing cells, cAMP HTRF FRET, PGE2 co-stimulation;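 active = compounds whose cAMP rise, as percent of the full-agonist control response, exceeds 60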;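 also: rat C6 glioma line stably carrying human EP2 under a CMV promoter; the protocol text gives 20 µM as final concentration; 100% = response of wells given 1 µM PGE2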
NPY-Y1 ant conf: human NPY-Y1 antagonism, confirmation | AID 1254 | inhibition, % at 3.6 µM | shares compounds with NPY Y1 blocker | HEK293-CNG NPY-Y1, membrane potential fluorescence, cAMP; NPY challenge against isoproterenol-raised cAMP | actives 21% (n = 1,200); in the data active = inhibition above about 20%;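 also: 0% = vehicle with agonist plus stimulus and 100% = stimulus alone without agonist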
NPY2 antag ctr: human NPY-Y2 antagonism in NPY-Y1 counter-screen; shares compounds with NPY Y1 blocker; HEK293 NPY-Y2 CNG membrane potential fluorescence; cells given NPY, then isoproterenol; inhibition, % at 3.6 µM; actives 28% (n = 1,200);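 also: 0% = DMSO with agonist challenge and 100% = reference antagonist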
Starred values were filed as active, the others as inactive. Only some compounds are listed: those with a hit (about 2.8% of all), similar ones and a draw of the others. Rule as the data show it, unless noted: active = inhibition above about 17%; inactive = the rest.

For COc1ccc(CN2C(=O)c3ccccc3C2C(=O)NC2CCC(C)CC2)c(OC)c1 (centres undefined) the results were NPY Y1 blocker 23*, EP2 antag 7, NPY-Y1 PAM-ag -1, NPY-Y2 PAM-ag -20, EP2 mod -3, NPY-Y1 ant conf 3 and NPY2 antag ctr 5.
Cc1cc(C)c2nc(SCC(=O)Nc3ccc4c(c3)OCCO4)cc(C)c2c1 was read as EP2 antag 8 and EP2 mod 7.
CC(C)OCCCNC(=O)c1c(N)n(/N=C/c2cccs2)c2nc3ccccc3nc12 was read as NPY Y2 blocker 9, NPY Y1 blocker 25*, NPY-Y1 PAM-ag 14, NPY-Y2 PAM-ag 10, EP2 mod 23, NPY-Y1 ant conf 17 and NPY2 antag ctr 16.
Screening COc1ccccc1NC(=O)CSc1nc2ccc(C)cc2cc1C#N returned EP2 antag 14 and EP2 mod 5.
`Cc1ccc2nc(SCC(=O)N3CCOCC3)c(C#N)cc2c1` gave EP2 antag 7 and EP2 mod -5.
Screening CCn1c(COc2cccc(C)c2)nnc1SCC(=O)N1CCCC(C)C1 (centres undefined) returned EP2 antag 12 and EP2 mod 6.
`C=C(Cl)COc1ccc2c(CCCC)cc(=O)oc2c1` gave NPY Y2 blocker 6, NPY Y1 blocker 21*, EP2 antag 16, NPY-Y1 PAM-ag -14, NPY-Y2 PAM-ag -1, EP2 mod 19, NPY-Y1 ant conf 3 and NPY2 antag ctr 24*.
Screening COc1ccccc1-n1cccc1CN(Cc1ccc2c(c1)OCO2)CC(C)O (centres undefined) returned EP2 antag 6 and EP2 mod 19.
`CCOC(=O)c1c(NC(C)=O)sc2c(OCC(O)CN(CC)CC)c(Br)ccc12` (centres undefined) gave NPY Y1 blocker 80*, EP2 antag 4, NPY-Y1 PAM-ag -181, NPY-Y2 PAM-ag -82, EP2 mod -50, NPY-Y1 ant conf 104* and NPY2 antag ctr 117*.
`CC1=CC(C)(C)n2c(O)c(N=N)c3cc(C)cc1c32` gave NPY Y2 blocker 11, NPY Y1 blocker 23*, EP2 antag 7, NPY-Y1 PAM-ag -59, NPY-Y2 PAM-ag -5, EP2 mod 38, NPY-Y1 ant conf 14 and NPY2 antag ctr 22*.
For O=C(CSc1nnc(-c2ccco2)n1CC1CCCO1)Nc1ccc2c(c1)OCO2 (centres undefined) the results were EP2 antag 8 and EP2 mod -5.
Screening C[C@@H]1CN(C(=O)c2nc3ccc(Cl)cn3c2CNCC[C@@H]2C[C@@H]3C=C[C@H]2C3)C[C@H](C)O1 returned NPY Y1 blocker 24*, EP2 antag 4, NPY-Y1 PAM-ag 1, NPY-Y2 PAM-ag -16, EP2 mod 19, NPY-Y1 ant conf 17 and NPY2 antag ctr 15.
Screening c1ccc2c(c1)CC/C2=N/Nc1nc2ccccc2[nH]1 returned NPY Y1 blocker 26*, EP2 antag 2, NPY-Y1 PAM-ag -37, NPY-Y2 PAM-ag -11, EP2 mod -55, NPY-Y1 ant conf 20* and NPY2 antag ctr 21*.
`COC(=O)[C@@]1(Cc2ccc(F)cc2)[C@H]2c3cc(C(=O)N(C)C)n(Cc4ccc(OC)c(OC)c4)c3C[C@H]2CN1C(=O)c1ccccc1` gave NPY Y2 blocker 8, NPY Y1 blocker 7, EP2 antag 0, NPY-Y1 PAM-ag 17, NPY-Y2 PAM-ag -1 and EP2 mod 12.
O=C(NC(N1CCOCC1)C(Cl)(Cl)Cl)c1ccc(F)cc1 (centres undefined) was read as NPY Y1 blocker 53*, EP2 antag 5, NPY-Y1 PAM-ag -1, NPY-Y2 PAM-ag -2, EP2 mod -4, NPY-Y1 ant conf 0 and NPY2 antag ctr 0.
`Cc1ccc(-c2nc(=S)c3c(n2CC2CCCO2)CC(C)(C)OC3)cc1` (centres undefined) gave NPY Y2 blocker 5, NPY Y1 blocker 3, EP2 antag 8, NPY-Y1 PAM-ag 8, NPY-Y2 PAM-ag -1 and EP2 mod 8.
For COC(=O)C1(C)CN(S(=O)(=O)c2ccc(C)cc2)c2cc(OC)ccc2C1=O (centres undefined) the results were NPY Y2 blocker 3, NPY Y1 blocker -3, EP2 antag -2, NPY-Y1 PAM-ag -9, NPY-Y2 PAM-ag -2 and EP2 mod 25.
CCOc1ccc2c(c1)C(C)=CC(C)(C)N2S(=O)(=O)c1ccc(C)cc1 was read as NPY Y1 blocker 57*, EP2 antag 9, NPY-Y1 PAM-ag -28, NPY-Y2 PAM-ag -24, EP2 mod 46, NPY-Y1 ant conf 39* and NPY2 antag ctr 25*.
`CCCCN(CC)CCCNC(=O)c1cn(CC)c2ccc(S(=O)(=O)N3CCc4ccccc4C3)cc2c1=O` gave NPY Y1 blocker 22*, EP2 antag 1, NPY-Y1 PAM-ag -13, NPY-Y2 PAM-ag -5, EP2 mod -37, NPY-Y1 ant conf 16 and NPY2 antag ctr 29*.
CCn1c(=O)n(CC(=O)NCCc2ccc(OC)c(OC)c2)c2cccnc21 was read as EP2 antag 7 and EP2 mod -7.
`Cc1ccc(C)c(Cn2c(CO)nc3ccccc32)c1` gave NPY Y2 blocker 7, NPY Y1 blocker 21*, EP2 antag 10, NPY-Y1 PAM-ag -26, NPY-Y2 PAM-ag -39, EP2 mod 30, NPY-Y1 ant conf 9 and NPY2 antag ctr 9.
C=CCOc1ccc(/C=C2\SC(N3CCN(CCC#N)CC3)=NC2=O)cc1 was read as EP2 antag 10 and EP2 mod -98.
Screening CCC(C)N1C(=O)CN(C2CCCCCC2)C(=O)C1c1ccccc1F (centres undefined) returned NPY Y1 blocker 24*, EP2 antag 4, NPY-Y1 PAM-ag -26, NPY-Y2 PAM-ag -30, EP2 mod -28, NPY-Y1 ant conf 6 and NPY2 antag ctr 13.
Screening O=C1c2cccc3c(N4CCCCC4)ccc(c23)C(=O)N1c1ccc(O)cc1 returned NPY Y1 blocker 22*, EP2 antag 9, NPY-Y1 PAM-ag -21, NPY-Y2 PAM-ag -18, EP2 mod 50, NPY-Y1 ant conf 15 and NPY2 antag ctr 20*.
For CCc1c(C)sc(NC(=O)c2cccs2)c1C(=O)OC(C)C the results were NPY Y2 blocker 4, NPY Y1 blocker 20*, EP2 antag 27, NPY-Y1 PAM-ag -19, NPY-Y2 PAM-ag -16, EP2 mod 46, NPY-Y1 ant conf 10 and NPY2 antag ctr 18*.
`CCCN1Cc2cccc(C(=O)N3CCN(c4ccc(OC)cc4)CC3)c2C1=O` gave NPY Y1 blocker -4, EP2 antag 3, NPY-Y1 PAM-ag 6, NPY-Y2 PAM-ag -4 and EP2 mod -10.

High-throughput results (PubChem)
